According to ChEMBL document CHEMBL1125112, “Antitumor imidazotetrazines. 20. Preparation of the 8-acid derivative of mitozolomide and its utility in the preparation of active antitumor agents” (1990):

Key:
[1] = test system: L1210; test: In vivo antitumor activity against the L1210 leukemia cell line in mouse species B6D2F1 after peroral administration (inoculum cells-10E5,ip) at the dose of 80 mg/kg on 10th day; assay type: functional; settings: route oral
Procedure, shortened: (§1)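 B6D2F1 mice were inoculated with 10^5 L1210 leukemia cells, ip or iv as the line states. Compound was given orally as a suspension in 1% (carboxymethyl)cellulose in water, dosed on day 1 or 3, over 28–39 days. T/C% = mean death day of treated/mean death day of controls. Survivors to the end were counted in groups of 7–8.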

[2] = test system: TLX-5; test: (§2) In vivo antitumor activity against the TLX5 lymphoma cell line in mouse species CBA/CA after intraperitoneal administration (inoculum cells-2x10E5,sc) at the dose of 20 mg/kg; assay type: functional
Procedure, shortened: (§3)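 CBA/CA mice were inoculated with 2 × 10^5 TLX5 lymphoma cells. Drug given intraperitoneally in 10% Me2SO in arachis oil, 5 mice per dose, and the experiment lasted 60 days. Survivors at 60 days were recorded. T/C % = mean death day of treated animals / mean death day of control animals.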

[3] = test system: TLX-5; test: In vivo antitumor activity against the TLX5 lymphoma cell line in mouse species CBA/CA after intraperitoneal administration (inoculum cells-2x10E5,sc) at the dose of 10 mg/kg on 5th day; assay type: functional
[4] = test system: TLX-5; test: In vivo antitumor activity against the TLX5 lymphoma cell line in mouse species CBA/CA after intraperitoneal administration (inoculum cells-2x10E5,sc) at the dose of 5 mg/kg on 5th day; assay type: functional
[5] = test system: TLX-5; test: In vivo antitumor activity against the TLX5 lymphoma cell line in mouse species CBA/CA after intraperitoneal administration (inoculum cells-2x10E5,sc) at the dose of 80 mg/kg on 5th day; assay type: functional
[6] = test system: TLX-5; test: (§4) In vivo antitumor activity against the TLX5 lymphoma cell line in mouse species CBA/CA after intraperitoneal administration (inoculum cells-2x10E5,sc) at the dose of 160 mg/kg; assay type: functional; procedure, shortened: as §3
[7] = test system: TLX-5; test: In vivo antitumor activity against the TLX5 lymphoma cell line in mouse species CBA/CA after intraperitoneal administration (inoculum cells-2x10E5,sc) at the dose of 40 mg/kg; assay type: functional; procedure, shortened: as §3
[8] = test system: TLX-5; test: In vivo antitumor activity against the TLX5 lymphoma cell line in mouse species CBA/CA after intraperitoneal administration (inoculum cells-2x10E5,sc) at the dose of 80 mg/kg; assay type: functional; procedure, shortened: as §3
[9] = test system: TLX-5; test: In vivo antitumor activity against the TLX5 lymphoma cell line in mouse species CBA/CA after intraperitoneal administration (inoculum cells-2x10E5,sc) at the dose of 160 mg/kg on 5th day; assay type: functional
[10] = test system: TLX-5; test: In vivo antitumor activity against the TLX5 lymphoma cell line in mouse species CBA/CA after intraperitoneal administration (inoculum cells-2x10E5,sc) at the dose of 20 mg/kg on 5th day; assay type: functional
[11] = test system: TLX-5; test: In vivo antitumor activity against the TLX5 lymphoma cell line in mouse species CBA/CA after intraperitoneal administration (inoculum cells-2x10E5,sc) at the dose of 320 mg/kg on 5th day; assay type: functional
[12] = test system: TLX-5; test: In vivo antitumor activity against the TLX5 lymphoma cell line in mouse species CBA/CA after intraperitoneal administration (inoculum cells-2x10E5,sc) at the dose of 40 mg/kg on 5th day; assay type: functional
[13] = test system: TLX-5; test: In vivo antitumor activity against the TLX5 lymphoma cell line in mouse species CBA/CA after intraperitoneal administration (inoculum cells-2x10E5,sc) at the dose of 10 mg/kg; assay type: functional
[14] = test system: L1210; test: In vivo antitumor activity against the L1210 leukemia cell line in mouse species B6D2F1 after peroral administration (inoculum cells-10E5,ip) at the dose of 10 mg/kg on 10th day; assay type: functional; settings: route oral; procedure, shortened: as §1
[15] = test system: L1210; test: In vivo antitumor activity against the L1210 leukemia cell line in mouse species B6D2F1 after peroral administration (inoculum cells-10E5,iv) at the dose of 200 mg/kg; assay type: functional; settings: route oral
[16] = test system: L1210; test: In vivo antitumor activity against the L1210 leukemia cell line in mouse species B6D2F1 after peroral administration (inoculum cells-10E5,iv) at the dose of 100 mg/kg; assay type: functional; settings: route oral
[17] = test system: L1210; test: In vivo antitumor activity against the L1210 leukemia cell line in mouse species B6D2F1 after peroral administration (inoculum cells-10E5,iv) at the dose of 100 mg/kg on 7th day; assay type: functional; settings: route oral; procedure, shortened: as §1
[18] = test system: L1210; test: In vivo antitumor activity against the L1210 leukemia cell line in mouse species B6D2F1 after peroral administration (inoculum cells-10E5,iv) at the dose of 200 mg/kg on 7th day; assay type: functional; settings: route oral; procedure, shortened: as §1
[19] = test system: L1210; test: In vivo antitumor activity against the L1210 leukemia cell line in mouse species B6D2F1 after peroral administration (inoculum cells-10E5,iv) at the dose of 40 mg/kg; assay type: functional; settings: route oral
[20] = test system: L1210; test: In vivo antitumor activity against the L1210 leukemia cell line in mouse species B6D2F1 after peroral administration (inoculum cells-10E5,iv) at the dose of 10 mg/kg; assay type: functional; settings: route oral
[21] = test system: L1210; test: In vivo antitumor activity against the L1210 leukemia cell line in mouse species B6D2F1 after peroral administration (inoculum cells-10E5,iv) at the dose of 20 mg/kg; assay type: functional; settings: route oral
[22] = test system: L1210; test: In vivo antitumor activity against the L1210 leukemia cell line in mouse species B6D2F1 after peroral administration (inoculum cells-10E5,iv) at the dose of 10 mg/kg on 7th day; assay type: functional; settings: route oral
[23] = test system: L1210; test: In vivo antitumor activity against the L1210 leukemia cell line in mouse species B6D2F1 after peroral administration (inoculum cells-10E5,iv) at the dose of 40 mg/kg on 7th day; assay type: functional; settings: route oral; procedure, shortened: as §1
[24] = test system: L1210; test: In vivo antitumor activity against the L1210 leukemia cell line in mouse species B6D2F1 after peroral administration (inoculum cells-10E5,iv) at the dose of 20 mg/kg on 7th day; assay type: functional; settings: route oral; procedure, shortened: as §1
[25] = test system: TLX-5; test: In vivo antitumor activity against the TLX5 lymphoma cell line in mouse species CBA/CA after intraperitoneal administration (inoculum cells-2x10E5,sc) at the dose of 320 mg/kg; assay type: functional; procedure, shortened: as §3
[26] = test system: TLX-5; test: In vivo antitumor activity against the TLX5 lymphoma cell line in mouse species CBA/CA after intraperitoneal administration (inoculum cells-2x10E5,sc) at the dose of 640 mg/kg; assay type: functional; procedure, shortened: as §3
[27] = test system: TLX-5; test: In vivo antitumor activity against the TLX5 lymphoma cell line in mouse species CBA/CA after intraperitoneal administration (inoculum cells-2x10E5,sc) at the dose of 640 mg/kg on 5th day; assay type: functional
[28] = test system: TLX-5; test: as §4; assay type: functional; remark: listed apart in the source
Procedure, shortened: (§5)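 CBA/CA mice were implanted sc with 2 × 10^5 TLX5 lymphoma cells. Compound was given ip on day 3 in 10% Me2SO in arachis oil, over 60 days, in groups of 5. T/C% = mean death day of treated/mean death day of controls. Survivors to day 60 were counted.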

[29] = test system: L1210; test: In vivo antitumor activity against the L1210 leukemia cell line in mouse species B6D2F1 after peroral administration (inoculum cells-10E5,iv) at the dose of 50 mg/kg; assay type: functional; settings: route oral
[30] = test system: L1210; test: In vivo antitumor activity against the L1210 leukemia cell line in mouse species B6D2F1 after peroral administration (inoculum cells-10E5,iv) at the dose of 50 mg/kg on 7th day; assay type: functional; settings: route oral; procedure, shortened: as §1
[31] = test system: L1210; test: In vivo antitumor activity against the L1210 leukemia cell line in mouse species B6D2F1 after peroral administration (inoculum cells-10E5,iv) at the dose of 5 mg/kg on 7th day; assay type: functional; settings: route oral
[32] = test system: TLX-5; test: as §2; assay type: functional; procedure, shortened: as §5; remark: listed apart in the source
[33] = test system: TLX-5; test: In vivo antitumor activity against the TLX5 lymphoma cell line in mouse species CBA/CA after intraperitoneal administration (inoculum cells-2x10E5,sc) at the dose of 320 mg/kg on 3rd day
[34] = test system: L1210; test: In vivo antitumor activity against the L1210 leukemia cell line in mouse species B6D2F1 after peroral administration (inoculum cells-10E5,iv) at the dose of 200 mg/kg on 10th day; assay type: functional; settings: route oral; procedure, shortened: as §1

CNC(=O)c1ncn2c(=O)n(CCCl)nnc12
Survivors [1]: 0
T/C [2]: >154%
Survivors [3]: 0
Survivors [4]: 0
Survivors [5]: 0

O=C(N[N+](=O)[O-])c1ncn2c(=O)n(CCCl)nnc12
T/C [6]: >354%
T/C [2]: 109%
T/C [7]: 101%
T/C [8]: 118%
Survivors [9]: 2
Survivors [10]: 0
Survivors [11]: 0
Survivors [12]: 0
Survivors [5]: 0

[N-]=[N+]=NC(=O)c1ncn2c(=O)n(CCCl)nnc12
T/C [13]: 101%
T/C [2]: 97%
T/C [7]: 96%
T/C [8]: 106%
Survivors [3]: 0
Survivors [9]: 0
Survivors [10]: 0
Survivors [12]: 0
Survivors [5]: 0

CN(C)C(=O)c1ncn2c(=O)n(CCCl)nnc12
Survivors [14]: 0
Survivors [1]: 0
Survivors [9]: 0
Survivors [10]: 0

O=C(NO)c1ncn2c(=O)n(CCCl)nnc12
T/C [15]: 218%
T/C [16]: 187%
Survivors [17]: 0
Survivors [18]: 0

O=C(NCCCl)c1ncn2c(=O)n(CCCl)nnc12
T/C [19]: 227%
T/C [20]: 121%
T/C [21]: 183%
Survivors [22]: 0
Survivors [23]: 0
T/C [13]: 103%
T/C [2]: 142%
T/C [7]: >361%
Survivors [3]: 0
Survivors [10]: 0
Survivors [12]: 3
Survivors [5]: 0
Survivors [24]: 0

COC(=O)c1ncn2c(=O)n(CCCl)nnc12
T/C [6]: 123%
T/C [2]: 106%
T/C [25]: 140%
T/C [7]: 110%
T/C [8]: 110%
Survivors [9]: 0
Survivors [10]: 0
Survivors [11]: 0
Survivors [12]: 0
Survivors [5]: 0

CCOC(=O)CNC(=O)c1ncn2c(=O)n(CCCl)nnc12
T/C [6]: 105%
T/C [25]: 114%
T/C [26]: 139%
T/C [8]: 96%
Survivors [9]: 0
Survivors [11]: 0
Survivors [27]: 0
Survivors [5]: 0

O=C(NC1CCCCC1)c1ncn2c(=O)n(CCCl)nnc12
T/C [2]: 109%
T/C [7]: 125%
T/C [8]: >277%
Survivors [28]: 0
Survivors [10]: 0
Survivors [11]: 0
Survivors [12]: 0
Survivors [5]: 1

O=C(NOCc1ccccc1)c1ncn2c(=O)n(CCCl)nnc12
T/C [15]: 98%
T/C [16]: 98%
T/C [29]: 98%
Survivors [17]: 0
Survivors [18]: 0
Survivors [30]: 0

NC(=O)c1ncn2c(=O)n(CCCl)nnc12 [MITOZOLOMIDE]
Survivors [22]: 0
Survivors [31]: 0
Survivors [3]: 0
Survivors [32]: 0
Survivors [4]: 0
Survivors [24]: 0

O=C(Nc1ccccc1)c1ncn2c(=O)n(CCCl)nnc12
Survivors [9]: 0
Survivors [10]: 0
Survivors [11]: 0
Survivors [12]: 0
Survivors [5]: 0

CCSC(=O)c1ncn2c(=O)n(CCCl)nnc12
T/C [6]: 119%
T/C [2]: 106%
T/C [25]: 125%
T/C [7]: 104%
T/C [8]: 108%
Survivors [9]: 0
Survivors [10]: 0
Survivors [12]: 0
Survivors [5]: 0
Survivors [33]: 0

CC(C)(C)NC(=O)c1ncn2c(=O)n(CCCl)nnc12
T/C [15]: 307%
T/C [16]: 149%
T/C [29]: 132%
Survivors [17]: 0
Survivors [34]: 0
Survivors [30]: 0
